Data: paper PMC2859510 (The Journal of Biological Chemistry, 2010)
Entries after “also recorded” stand apart in the source; their conditions may differ. Where no end group is shown, it is not given here.

Columns and labels:
GST-NEMO-(2–200) = GST-NEMO-(2–200) (UniProt Q9Y6K9); experiment: AlphaScreen or HTRF
IKK-2 (Ser^181); IκBα = assay type: cell-based, patients with rheumatoid arthritis; conditions: RASF, peptide 1 h before 1 ng/ml IL-1β 10 min; IKK-2 11-mer
Method in brief: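 Rheumatoid arthritis synovial fibroblasts were exposed to peptide for 1 h, then to 1 ng/ml IL-1β for 10 min. The same lysates also served the kinase assay. Proteins were separated by SDS-PAGE and transferred to PVDF. Membranes were probed 2 h at 25 °C with anti-phospho-IKK-1(Ser180)/IKK-2(Ser181) or anti-IκBα, then with secondary Ab for 1 h. Bands were read by infrared imaging.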

NEMO-IKK-2 complex = experiment: Immunoprecipitation of the IKK complex with anti-NEMO from RASF; assay type: cell-based, patients with rheumatoid arthritis; conditions: 150 μM WT or mutant peptide, 30 min, then 1 ng/ml IL-1β 10 min; IKK-2 11-mer
Method in brief: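 Fibroblasts were given 150 μM WT or mutant peptide for 30 min, then 1 ng/ml IL-1β for 10 min at 37 °C. Cells were lysed in 20 mM Tris pH 7.6, 150 mM NaCl, 0.5% NP-40, PMSF, protease and phosphatase inhibitors. From 50 μg lysate, the complex was pulled down with anti-NEMO mAb for 1 h, then Protein A beads for 1 h. Precipitates and inputs were blotted under reducing SDS-PAGE and read by infrared imaging. Runs were repeated 2–4 times.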

NF-κB reporter gene [1] = conditions: cited from earlier work
IL-1β-stimulated RASF = experiment: IL-1β-induced IL-6 production in RASF; assay type: cell-based, patients with rheumatoid arthritis; conditions: pretreated 2 h, 1 ng/ml IL-1β 18 h, 1% serum, IKK-2 11-mer
Method in brief: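 Fibroblasts were grown in high-glucose DMEM with 15% defined bovine serum and 50 μg/ml gentamicin. They were seeded at 1.5 × 10^4 cells/well, attached overnight, then moved to DMEM with 1% serum. Cells got rising peptide doses for 2 h, then 1 ng/ml IL-1β for 18 h. Secreted IL-6 was read by MSD, IC50 fitted, and viability checked by Alamar Blue. Data are % of stimulated cells, mean ± S.D. of ≥3 determinations.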

NEMO-IKK-2 interactions = experiment: In situ proximity ligation assay, NEMO-IKK-2 interactions in RASF; assay type: cell-based, patients with rheumatoid arthritis; conditions: data not shown
Method in brief: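 RASF on culture slides (2.5 × 10^4 cells/well, DMEM 10% FBS, overnight 37 °C) were moved to serum-free DMEM with 1% DMSO or test compound for 30 min. Cells were fixed (4% paraformaldehyde), permeabilized (0.1% Triton X-100), and blocked. They were then incubated overnight at 4 °C with anti-NEMO plus anti-IKK-2 Abs, then with oligonucleotide-linked probes (1 h, 37 °C), followed by ligation and amplification. Counterstained with Hoechst and imaged at ×20; signals/cell averaged per image.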

[2] = tested on: bovine nasal cartilage explant cultures; assay type: cell-based; conditions: data not shown
unstimulated RASF = experiment: Basal IL-6 production in RASF; assay type: cell-based, patients with rheumatoid arthritis; conditions: pretreated 2 h, vehicle 18 h, IKK-2 11-mer
Method in brief: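 Commercial RASF were seeded at 1.5 × 10^4 cells/well in high-glucose DMEM with 15% defined bovine serum and 50 μg/ml gentamicin, attached overnight, then switched to DMEM with 1% serum. Cells were pretreated 2 h with increasing test compound concentrations, then given vehicle for 18 h. Secreted IL-6 was measured by MSD; cytotoxicity by Alamar Blue. Expressed as % of untreated cells; mean ± S.D., ≥3 determinations.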

LPS-stimulated PBMC = experiment: LPS-induced TNF-α and IL-6 production in PBMC; assay type: cell-based, human; conditions: pretreated 2 h, 10 ng/ml LPS 18 h, IKK-2 11-mer, Fig. 1A/data not shown
Method in brief: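 PBMC were Ficoll-isolated from heparinized healthy-donor blood and kept in DMEM with 5% endotoxin-free FBS and pen/strep. They were plated at 2.5 × 10^5 cells/well and given rising peptide doses for 2 h. Then 10 ng/ml LPS or vehicle was added for 18 h, at 1% DMSO final. TNF-α and IL-6 were read by MSD, IC50 fitted, and viability checked by Alamar Blue. Data are % of LPS-stimulated cells, mean ± S.D.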

[3] = biological target: GST-NEMO-(2–200) and IKK-2-FLAG (Homo sapiens, UniProt Q9Y6K9); experiment: Alphascreen binding assay, recombinant NEMO and IKK-2; conditions: pH 7.4, read-out: inhibition of NEMO-IKK-2 interaction at 100 μM, Alphascreen
Method in brief: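 GST-NEMO-(2–200) (2 nM) and C-terminal FLAG-tagged full-length IKK-2 (2 nM) were incubated 30 min at room temperature in buffer containing 50 mM HEPES pH 7.4, 0.01% BSA, 0.0005% Tween 20 and 1 mM DTT. Unlabeled competitor peptides were titrated in for 30 min. Glutathione donor and anti-FLAG acceptor beads were added, overnight at room temperature, then Alphascreen read. Mean ± S.E. of four independent experiments.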

unstimulated PBMC = experiment: Basal TNF-α and IL-6 production in PBMC; assay type: cell-based, human; conditions: pretreated 2 h, vehicle 18 h, IKK-2 11-mer
Method in brief: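 Human PBMC from heparinized healthy-donor blood were isolated by Ficoll, plated at 2.5 × 10^5 cells/well in DMEM with 5% endotoxin-free FBS and penicillin/streptomycin. Cells were pretreated 2 h with increasing test compound concentrations, then given vehicle for 18 h (1% DMSO final). TNF-α and IL-6 were measured by MSD; cytotoxicity by Alamar Blue. Expressed as % of untreated cells; mean ± S.D., ≥3 determinations.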

IRAK-1, TAK-1, IκBα, p65 = experiment: NF-κB signaling intermediates in IL-1β-stimulated RASF; assay type: cell-based, patients with rheumatoid arthritis; conditions: then 1 ng/ml IL-1β 10 min; for IRAK-1 fate (disappearance of band) / TAK-1 phosphorylation: 30 min
Method in brief: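 Fibroblasts were given peptide for 30 min, then 1 ng/ml IL-1β for 10 min at 37 °C. Lysis used Tris pH 7.6 / NaCl / 0.5% NP-40 buffer with protease and phosphatase inhibitors, with protein measured by Bradford. Blots were run by SDS-PAGE and PVDF transfer, with primary Abs 2 h at 25 °C (anti-IRAK-1, anti-phospho-TAK-1, anti-p65) and secondary Ab 1 h. Tubulin served as loading control.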

NF-κB reporter gene [4] = conditions: proinflammatory stimuli (TNF-α); cited from earlier work
NEMO-(2-200) = NEMO-(2-200) (UniProt Q9Y6K9); experiment: fluorescence polarisation
[5] = biological target: GST-NEMO-(2–200) and biotinylated IKK-1/2 chimeric 44-mer peptide (Homo sapiens, UniProt Q9Y6K9); experiment: Time-resolved FRET binding assay
IKK complex = experiment: Native PAGE / Western blot: release of IKK-2 from an IKK complex in RASF; assay type: cell-based, patients with rheumatoid arthritis; conditions: 30 min peptide, then IL-1β 10 min, IKK-2 11-mer

Chain of GST-NEMO-(2–200) (Q9Y6K9 2-200): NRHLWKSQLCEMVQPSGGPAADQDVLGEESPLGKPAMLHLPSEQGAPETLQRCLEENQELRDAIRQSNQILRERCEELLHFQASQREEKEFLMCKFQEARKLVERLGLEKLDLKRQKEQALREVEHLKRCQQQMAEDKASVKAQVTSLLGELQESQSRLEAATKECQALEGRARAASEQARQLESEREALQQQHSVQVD
Chain of NEMO-(2-200) (Q9Y6K9 2-200): as above
Chain of GST-NEMO-(2–200) and IKK-2-FLAG (Q9Y6K9 2-200): as above
Chain of GST-NEMO-(2–200) and biotinylated IKK-1/2 chimeric 44-mer peptide (Q9Y6K9 2-200, change not shown): as the sequence (Q9Y6K9 2-200) above

Substance | IC50 (GST-NEMO-(2–200)) [µM] | IKK-2 phosphorylation at Ser^181 (IKK-2 (Ser^181); IκBα) | IκBα degradation (IKK-2 (Ser^181); IκBα) | cytokine-induced release of glycosaminoglycans [2] | basal IL-6 production, RASF (unstimulated RASF) | basal cytokine production (TNF-α and IL-6), PBMC (unstimulated PBMC) | IRAK-1 fate (disappearance of band) (IRAK-1, TAK-1, IκBα, p65) | TAK-1 phosphorylation (IRAK-1, TAK-1, IκBα, p65) | IκBα degradation (30 min pretreatment) (IRAK-1, TAK-1, IκBα, p65) | other results
Antennapedia homeodomain-conjugated IKK-2 11-mer NBD peptide (WT) | > 100 | – | – | – | – | – | – | – | – | percent inhibition at 100 μM (GST-NEMO-(2–200)): 40%
DRQIKIWFQNRRMKWKKTALDWSWLQTE [WT NBD peptides] | – | inhibited | inhibited | inhibited | neither WT nor mutant NBD peptides had an inhibitory effect; also recorded: slight increase in basal cytokine production | neither WT nor mutant NBD peptides had an inhibitory effect; also recorded: slight increase in basal cytokine production | no effect | no effect | inhibited IκBα degradation in a concentration-dependent manner | relative concentration of IKK-2 in the immunoprecipitated complex (NEMO-IKK-2 complex): no significant effect; NF-κB reporter gene activity, basal (NF-κB reporter gene [1]): did not inhibit basal reporter gene activity; IL-1β-induced IL-6 production (IL-1β-stimulated RASF): completely blocked; NEMO-IKK-2 interactions (PLA), unstimulated (NEMO-IKK-2 interactions): inhibited NEMO-IKK-2 interactions in unstimulated cells; LPS-induced production of IL-6 (LPS-stimulated PBMC): completely blocked; inhibition at 100 µM [3]: 40%; NF-κB reporter gene activity, stimulated (NF-κB reporter gene [4]): inhibited NF-κB reporter gene activity
IKK-2 45-mer mutant (W739A and W741A) (peptide) | > 1 | – | – | – | – | – | – | – | – | IC50 (NEMO-(2-200)): > 1000 nM
PAKKSEELVAEAHNLCTLLENAIQDTVREQDQSFTALDWSWLQTE [IKK-2 45-mer] | – | – | – | – | – | – | – | – | – | IC50 [5]: 1 to 7 nM
TALDASALQTE [mutant NBD peptides] | – | WT but not mutant NBD peptides inhibited | WT but not mutant NBD peptides inhibited | WT but not mutant NBD peptides inhibited | neither WT nor mutant NBD peptides had an inhibitory effect | neither WT nor mutant NBD peptides had an inhibitory effect | failed | failed | failed to protect IκBα from degradation | release of IKK-2 from IKK complex, IL-1β-treated (IKK complex): WT but not mutant NBD peptides led to the appearance of an IKK-2 band distinct from the complex; also recorded: WT but not mutant NBD peptides resulted in the release of IKK-2
